Source: ChEMBL document CHEMBL4513216, “Probing the Open Global Health Chemical Diversity Library for Multistage-Active Starting Points for Next-Generation Antimalarials” (ACS Infect Dis, 2020)

Assay: Toxicity liver stage against HepG2, at 10uM
Assay type: cell-based
Set-up: test concentration 10 uM, cell line HepG2-A16-CD81EGFP
Details: human, HepG2-A16-CD81EGFP cells; read-out: INHIBITION
How it was run: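 Uninfected HepG2-A16-CD81EGFP cells, 3 × 10^3 per well, 1536-well, plated on prespotted compound at 10 μM final, parasite-free screening media added to match infected plates; puromycin 10 μM positive, DMSO 0.5% negative; run in parallel with 48 h PbLuc assay at 37 °C, 5% CO2; viability by CellTiter-Glo luminescence, normalized to controls.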

Structure (SMILES)	cytotoxicity at 10 µM
COc1ccc(CN2CC[C@H](c3nc4cccc(C(N)=O)c4[nH]3)C2)cc1	12.1%
Cc1nccn1-c1cccc(C2CCCN2S(=O)(=O)c2cn(C)cn2)n1 (centres undefined)	7.99%
O=C1CO[C@H]2CN(Cc3ccccc3Br)C[C@@H]2N1	2.13%
c1cncc(-c2noc(CN3CCc4cncnc4C3)n2)c1	-3.39%
OC(CNCCn1cccn1)c1cccc(F)c1 (centres undefined)	-4.41%
Cc1nn(-c2ccc(C(=O)O)cc2)c2c1C(CC(C)C)SCC(=O)N2 (centres undefined)	-2.43%
CS(=O)(=O)NCC(=O)NC1(c2ccc(Cl)c(Cl)c2)CC1	-10.7%
COCCNS(=O)(=O)c1ccc(Cl)c(C(=O)N(C)Cc2sccc2C)c1	-7.53%
O=C(Cc1ccc(F)cc1)NCCNS(=O)(=O)c1ccc(F)c(F)c1	-6.7%
Nc1cc(C(=O)N2CCC3(CC2)Nc2ccccc2NC3=O)ccn1	6.13%
O=C(c1ccoc1)N1CCOC2(COCCN(CC3CC3)C2)C1 (centres undefined)	7.57%
Cc1nc(N2CCOCC2)ncc1-c1cc(O)nc(N2CCCC2)n1	7.63%
CS(=O)(=O)N1CCC2(CCCN(Cc3ccccn3)C2)CC1	-121%
Cc1nc(C2CCNC2)nc2c1CCC(=O)N2C (centres undefined)	3.77%
Cc1oc(CN(C)C(=O)c2ccc(C(F)(F)F)cc2)cc1C(=O)O	9.08%
Cc1cccc(CN2CCN(C(=O)[C@@H]3CSCN3C)CC2)c1	-8.56%
COc1cccc(CC(=O)N2CCCN(c3ccnc(C)c3)CC2)c1	-7.06%
CCN1CCC2(CC1)OCCN2C(=O)c1ccc(OC)c(Cl)c1	9.55%
CN(C)C(c1ccccn1)C1CCC(CNC(=O)C2CCCC2)CC1 (centres undefined)	10.5%
Cc1cccnc1CN(C)C(C(=O)O)c1ccc(-n2cccn2)cc1 (centres undefined)	-4.86%
CNc1cc(C)nc(N2Cc3cnn(Cc4ccc(F)cc4)c3C2)n1	4.03%
Cc1ccc2c(c1)CN(C(=O)c1ccccc1F)C(CN(C)C)CO2 (centres undefined)	4.66%

Structure (SMILES)	cytotoxicity at 10 µM
CCN1CC2(CCN(C(=O)c3nc4cc(C)ccn4c3F)CC2)CC1=O	12.3%
CC(C)Oc1cccc(CNC(Cc2ccsc2)c2nccs2)c1 (centres undefined)	0.732%
CC1=C(c2ccc(F)cc2)S(=O)(=O)N=C1N1CCc2ccccc21	-1.29%
COc1ccc(CNC(C)c2cnn(C)c2)cc1OC1CCCC1 (centres undefined)	-0.734%
CCCn1cc(C(=O)NC(C)c2c(C)nn(CC)c2C)c(C)n1 (centres undefined)	5.31%
Cc1noc2ncc(C(=O)NCC3CCOC3)cc12 (centres undefined)	-1.47%
CC(C)(C)OC(=O)Cn1cccc(S(=O)(=O)N2CCCCCC2)c1=O	-2.28%
OC(CN1CCN(Cc2nc(C3CC3)no2)CC1)c1ccccc1 (centres undefined)	-10.9%
Cc1cccc(CN2C[C@@H]3OCCN(S(=O)(=O)N(C)C)[C@@H]3C2)c1	-12.4%
O=C(c1ccsc1)N1CCN(CC(O)c2cccc(F)c2)CC1 (centres undefined)	-46.7%
CCc1c(C(=O)N2CC(C)OC(C)(C)C2)cnn1-c1ccccn1 (centres undefined)	-2.51%
CCC(=O)NC1CCN(c2cccc(OC(F)(F)F)c2)C1=O (centres undefined)	-11.5%
O=C(NCC(O)(c1cccs1)C1CC1)NC1CCCCC1 (centres undefined)	-2.25%
CN(C(=O)c1cccc(Cl)c1)C1CCN(c2ccccn2)CC1	-8.8%
O=C(c1cncnc1)N1Cc2ccccc2OC2(CCOCC2)C1	-8.46%
COCCN(Cc1ccncc1)C(=O)CCSCc1ccc(F)cc1	0.807%
CNc1cc(N2CCCC2CNCc2cccnc2)ncn1 (centres undefined)	-11.5%
O=C(c1ccc(Cl)o1)N1CCCC(c2cc(C(F)(F)F)[nH]n2)C1 (centres undefined)	2.14%
Cc1nc2nc(C)c3c(=O)n(-c4ccn[nH]4)ccc3n2n1	0.87%
C[C@@H]1CN(c2ccc3c(Cl)ccnc3c2F)CC(C(N)=O)O1 (some centres undefined)	4.11%
Cc1nc(Cn2cncc(Br)c2=O)no1	-12.2%
Cc1cc(=O)n(C)cc1NC(=O)NCc1cccc(F)c1	-5.3%

Structure (SMILES)	cytotoxicity at 10 µM
CCCc1cc(C(=O)N(C)Cc2ccc(OC)c3ncccc23)n(C)n1	37.2%
CC1CCN(C(=O)[C@@H]2C[C@@H]3CCN(CC4CCOCC4)C[C@@H]3O2)CC1	7.13%
CC(C)[C@H]1CN(CCS(C)(=O)=O)C[C@@H]1NC(=O)c1ccc(=O)[nH]c1	3.06%
CC(O)CN1CCC(CN(C)Cc2ccc(C(N)=O)cc2)CC1 (centres undefined)	-1.66%
COC(=O)CC(NC(=O)CCCn1cccn1)c1ccc(Cl)cc1 (centres undefined)	4.7%
CCCc1nnc(N2CCC(N3CCCC3)CC2)o1	-16.3%
CC(Cn1ccnc1)NC(=O)NCCc1cccs1 (centres undefined)	-3.16%
CCn1cc(NC(=O)c2cccc(OCC(F)(F)F)n2)cn1	-9.43%
Cc1nc(CN(C)C2CCN(Cc3ccc4ccccc4n3)C2)no1 (centres undefined)	-2.23%
O=C1CC(c2ccc(C(F)(F)F)cc2)c2snc(C(=O)O)c2N1 (centres undefined)	10.7%
Cc1c(C2SCC(=O)Nc3c2c(O)nn3C2CCCC2)cnn1C (centres undefined)	1.58%
O=C(CN1CCC2(CCCN(CCO)C2=O)C1)NCCc1ccccc1 (centres undefined)	0.174%
Cc1cccc(CN2CCC(Cc3ccccc3F)CC2)n1	1.88%
COCCOc1ccc(NC(=O)N(C(C)C)C2CC2)cn1	-9.59%
Cc1nc(C)c(CCNc2ccc(S(N)(=O)=O)cc2C#N)s1	-62.2%
Cc1ccccc1CN1CCCN(C2CCOC2=O)CC1 (centres undefined)	-3.09%
OC(CN1CCN(Cc2ccc(F)cc2)CC1)C1CC1 (centres undefined)	-23.4%
O=C(CSc1ccccn1)N1CCC(OCc2cccnc2)CC1	-3.84%
CCc1c(C)nc(C)nc1N1C[C@@H](CN(C)C)[C@@H](CO)C1	-0.247%
CC1CCN(c2cc(-n3cnc(C(=O)N4CCSCC4)c3)ncn2)CC1	0.668%
Cc1cc(C)n(C2CCCN(C(=O)C3=NN(C)C(=O)CC3)C2)n1 (centres undefined)	-9.21%
Cc1c(Cl)c(C(=O)N2CC(c3cccnc3)C2)nn1C	-5.23%

Structure (SMILES)	cytotoxicity at 10 µM
CCC(=O)N1CCC2(CC1)CC(N1CCOCC1)c1cc(C)ccc12 (centres undefined)	-149%
CCN1C[C@@H]2CN(C(=O)NCc3ccccc3)CCC[C@]2(C(=O)O)C1	3.47%
Cc1ccn(-c2ccc(C(=O)N3CCCC(C(N)=O)C3)cc2)n1 (centres undefined)	-5.38%
CCn1cc(N)c(C(=O)NCc2cnn(C)c2)n1	-0.729%
COc1cc(CCC(=O)NCC2CCCN2C)ccc1OCC(F)(F)F (centres undefined)	-5.99%
CN(C)C(=O)CO[C@@H]1CC[C@H]2[C@H]1OCCN2C(=O)C1CCOCC1	-7.56%
CC(C)C1CN(C(=O)c2nccnc2N)CCS1 (centres undefined)	-8.54%
F[C@@H]1CN(CC2CCCCC2)C[C@@H]1OCc1nc2ccccc2o1	1.9%
CCOC[C@]12COC[C@H]1CN(Cc1ccc(F)c(F)c1)C2	-107%
CC(C)[C@@H]1CN(Cc2ccsc2)C[C@H]1NS(=O)(=O)N(C)C	-23.5%
Cn1c(Cn2ncc(N3CCCCC3)cc2=O)nc2ccccc21	6.01%
Cc1noc(C)c1CCC(=O)N1CCCC(n2cccn2)C1 (centres undefined)	-7.81%
Cc1ccc(N2C[C@H]3OCC[C@H]3[C@H](C(=O)NC3CCC3)C2)nn1	-69.9%
CNc1ncc(C(=O)N2CCC(c3ccccc3C(=O)O)C2)cn1 (centres undefined)	-7.67%
COCc1noc(CCNc2ncnc3c2CCNCC3)n1	-5.59%
COc1ccccc1OCc1nc(C(C)C)no1	14%
Cn1c(C2CC2)nc2c1CCN(CCOc1cccc(F)c1)C2	-13.1%
Cc1nc(Nc2ncccn2)cc(C2CN(C(=O)c3cccnc3)C2)n1	4.42%
O=C(c1cnccn1)N1CCCC(c2cccc(-n3ccnc3)n2)C1 (centres undefined)	-9.08%
Cc1ccc(NC2CCN(C(=O)CCc3cscn3)CC2)nn1	-9.2%
Cc1nc(N2CCCC2)nc2c1CN(C(C)C)CC2	-6.85%
Cn1cc(CN2C[C@@H]3CCC[C@@H](OCc4cccnc4)[C@@H]3C2)cn1	-107%

Structure (SMILES)	cytotoxicity at 10 µM
Cc1nc(C)n(CC2CCCN2CC(=O)Nc2cc(C(C)C)no2)n1 (centres undefined)	-0.292%
CC(C)c1nnc2n1CCN(C(=O)c1cccc(C(F)(F)F)c1)C2	4.09%
CCNC(=O)N1CCC2(CC1)CCn1c(-c3cccc(OC)c3)cnc12	2.81%
CN(C)C(=O)C1CCC2(CCN(C(=O)Nc3cccc(F)c3)CC2)O1 (centres undefined)	-104%
N#CC1(NC(=O)COC(=O)Cc2cc(Cl)c3c(c2)OCCO3)CCCC1	0.935%
Cc1cccnc1CNC[C@H]1Cn2cc(-c3ccccc3)nc2CO1	-2.56%
O=C1N[C@@H]2CCN(C(=O)c3ccccc3)[C@@H]2C(=O)N1Cc1ccccc1	-1.84%
CCC(C)NC(=O)c1snnc1-c1ccc(OC)cc1 (centres undefined)	6.93%
CN(C)C1CCCN(C(=O)NCCc2cc(F)ccc2F)C1 (centres undefined)	-1.05%
CCC(NC(=O)CN(C)Cc1ccc(C)o1)c1ccc(Br)cc1 (centres undefined)	35.5%
CC(=O)Nc1ccn(Cc2ccccc2)n1	2.04%
Cc1cc(-c2ccccc2C(=O)O)nc(C2CCCN(C)C2)n1 (centres undefined)	-5.03%
O=C(CCc1ccc(Cl)s1)N1CCC(N2CCNC2=O)CC1	2.6%
CC(C)c1cc(C(=O)N2CCN(Cc3ccsc3)CC2)n[nH]1	0.0711%
c1cncc(CN2CCC(NCCc3ccc4c(c3)CCO4)CC2)c1	5.41%
Cc1cc(OCC(=O)N2CCCC(c3noc(C(C)C)n3)C2)no1 (centres undefined)	-4.56%
CS(=O)(=O)NCCCNC(=O)c1cccc(-n2cccc2)c1	-9.86%
COCc1noc(-c2ccc(N(C)Cc3ccc(C)o3)nc2)n1	-3.7%
O=C1CCCN1CCN1CCC(c2ccn[nH]2)CC1	11.3%
Cc1nc(-n2nc(-c3cccs3)cc2N)[nH]c(=O)c1C	4.84%
Cc1nc(C)c(C(=O)NCCOc2ccc(C(F)(F)F)cn2)o1	2.42%
